The text below walks through data of ChEMBL document CHEMBL1926572, “Synthesis and evaluation of the substrate activity of C-6 substituted purine ribosides with E. coli purine nucleoside phosphorylase: palladium mediated cross-coupling of organozinc halides with 6-chloropurine nucleosides” (Eur J Med Chem, 2012).

Calls of active or inactive are those of the source. The rule behind the calls is not given here.

The subject of one series is LOX IMVI. The series is described as follows: Cytotoxicity against human LOXIMVI cells assessed as cell viability after 72 hrs by sulforhodamine B assay. Format: functional, cell-based.
Conditions: not given
The gist of the method: (§1)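 Cells plated and kept at 37 °C with a range of compound concentrations for 72 h of continuous exposure; viability by sulforhodamine B staining, absorbance at 570 nm; concentration inhibiting growth by 50% determined from a single experiment.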
As to `OC[C@H]1O[C@@H](n2cnc3c(-c4ccccc4)ncnc32)[C@H](O)[C@@H]1O`, the IC50 was 6.2 µM.

On to `OC[C@H]1O[C@@H](n2cnc3c(-c4cccs4)ncnc32)[C@H](O)[C@@H]1O`, for which the IC50 turned out to be 0.3 µM.

As for `OC[C@H]1O[C@@H](n2cnc3c(C4CC4)ncnc32)[C@H](O)[C@@H]1O`, the IC50 is greater than 200 µM.

The test system of another series is ZR-75-1. The experiment in a line: Cytotoxicity against human ZR-75-1 cells assessed as cell viability after 72 hrs by sulforhodamine B assay. The series is classed as functional, cell-based. The conditions noted are these: ZR-75-1, 72 h. The gist of the method:
as §1
Consider `OC[C@H]1O[C@@H](n2cnc3c(-c4ccccc4)ncnc32)[C@H](O)[C@@H]1O`, for which the IC50 turned out to be 1.2 µM.

On to `OC[C@H]1O[C@@H](n2cnc3c(-c4cccs4)ncnc32)[C@H](O)[C@@H]1O`, for which the IC50 worked out at 0.3 µM.

Regarding `OC[C@H]1O[C@@H](n2cnc3c(C4CC4)ncnc32)[C@H](O)[C@@H]1O`, the IC50 worked out at 23 µM.

A further series relates to Mus musculus. The series is described as follows: Toxicity in nude mouse xenografted with human NCI-H23 cells assessed as mortality at 75 mg/kg, ip qd for 9 consecutive days. Format: organism-based. On the set-up: dose 75 mg/kg, route intraperitoneal. Conditions: in vivo. In a few lines:
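NCI-H23 tumours grown subcutaneously on the flanks of nude mice. Dosing began once tumours reached about 200 mg: 33, 50 or 75 mg/kg given ip once daily for 9 consecutive days. Tumour growth, deaths and body-weight loss were recorded.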
As to `OC[C@H]1O[C@@H](n2cnc3c(C4CC4)ncnc32)[C@H](O)[C@@H]1O`, the Activity result is listed as “Toxic”.

The test system of a further series is CCRF-CEM. The experiment in a line: Cytotoxicity against human CCRF-CEM cells after 72 hrs by coulter counting. Format: functional, cell-based.
Conditions: not given
Compound `OC[C@H]1O[C@@H](n2cnc3c(-c4ccccc4)ncnc32)[C@H](O)[C@@H]1O` gave an IC50 of 0.62 µM.

With `CCc1ncnc2c1ncn2[C@@H]1O[C@H](CO)[C@@H](O)[C@H]1O`, the 50% inhibitory concentration (IC50) turned out to be 0.72 µM.

For the compound `CCCc1ncnc2c1ncn2[C@@H]1O[C@H](CO)[C@@H](O)[C@H]1O`, the IC50 worked out at 6.8 µM.

`OC[C@H]1O[C@@H](n2cnc3c(C4CCC4)ncnc32)[C@H](O)[C@@H]1O` showed an IC50 of 7 µM.

With `Cc1ncnc2c1ncn2[C@@H]1O[C@H](CO)[C@@H](O)[C@@H]1O`, the IC50 is greater than 130 µM.

Turning to `OC[C@H]1O[C@@H](n2cnc3c(-c4cccs4)ncnc32)[C@H](O)[C@@H]1O`, the IC50 turned out to be 0.09 µM.

As to `OC[C@H]1O[C@@H](n2cnc3c(C4CCCC4)ncnc32)[C@H](O)[C@@H]1O`, the midpoint of inhibition, the IC50, lay at 16 µM.

Consider `Cc1ncnc2c1ncn2[C@@H]1O[C@H](CO)[C@@H](O)[C@H]1O`, for which the IC50 was 0.02 µM.

Compound `OC[C@H]1O[C@@H](n2cnc3c(C4CC4)ncnc32)[C@H](O)[C@@H]1O` gave an IC50 of 1 µM.

Take `CC(C)Cc1ncnc2c1ncn2[C@@H]1O[C@H](CO)[C@@H](O)[C@H]1O`: the IC50 was greater than 130 µM.

`CCCCc1ncnc2c1ncn2[C@@H]1O[C@H](CO)[C@@H](O)[C@H]1O` came in with an IC50 of 49 µM.

Another series relates to PC-3. The experiment in a line: Cytotoxicity against human PC3 cells assessed as cell viability after 72 hrs by sulforhodamine B assay. Format: functional, cell-based. The conditions noted are these: PC-3, 72 h. In a few lines:
as §1
On to `OC[C@H]1O[C@@H](n2cnc3c(-c4ccccc4)ncnc32)[C@H](O)[C@@H]1O`, for which the concentration for half-maximal inhibition (IC50) was 1.2 µM.

In the case of `OC[C@H]1O[C@@H](n2cnc3c(-c4cccs4)ncnc32)[C@H](O)[C@@H]1O`, the IC50 is 0.9 µM.

As to `OC[C@H]1O[C@@H](n2cnc3c(C4CC4)ncnc32)[C@H](O)[C@@H]1O`, the IC50 came to 67 µM.

The subject of a further series is NCI-H23. The series is described as follows: Antitumor activity against human NCI-H23 cells xenografted in nude mouse assessed as tumor growth inhibition at maximum tolerated dose, ip qd for 9 consecutive days. Format: functional, organism-based.
Conditions: not given
The gist of the method:
(§2)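 NCI-H23 tumors grown on the flanks of nude mice; once tumors were about 200 mg, animals received 33, 50 or 75 mg/kg ip daily for 9 consecutive days; tumor growth and body weight followed.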
For `OC[C@H]1O[C@@H](n2cnc3c(-c4cccs4)ncnc32)[C@H](O)[C@@H]1O`, the “growth inhibition (GI)” value was “inactive”.

`OC[C@H]1O[C@@H](n2cnc3c(C4CC4)ncnc32)[C@H](O)[C@@H]1O`: the “growth inhibition (GI)” value was “inactive”.

The next series concerns NCI-H23. The series is described as follows: Antitumor activity against human NCI-H23 cells xenografted in nude mouse assessed as tumor growth inhibition at 33 to 75 mg/kg, ip qd for 9 consecutive days. Format: functional, organism-based.
Conditions: not given
In a few lines:
as §2
Consider `OC[C@H]1O[C@@H](n2cnc3c(-c4cccs4)ncnc32)[C@H](O)[C@@H]1O`, for which the “growth inhibition (GI)” value is “inactive”.

For `OC[C@H]1O[C@@H](n2cnc3c(C4CC4)ncnc32)[C@H](O)[C@@H]1O`, the “growth inhibition (GI)” value was “inactive”.

In another series the test system is Escherichia coli. The experiment in a line: Activity of Escherichia coli PNP assessed per mg of protein at 100 uM by UV spectrometric analysis.
Conditions: not given
In a few lines:
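Samples taken at several times; substrate and product resolved by C-18 HPLC (5–50% acetonitrile gradient, NH₄H₂PO₄ pH 4.5) with UV detection. Rate in nmoles/mg/h; mean of at least 2 measurements.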
The compound `OC[C@H]1O[C@@H](n2cnc3c(-c4ccccc4)ncnc32)[C@H](O)[C@@H]1O` displayed an Activity of 21000 nmol/h.

In turn, `Cc1ncnc2c1ncn2[C@H]1C[C@H](O)[C@@H](CO)O1` showed an Activity of 461000 nmol/h.

Turning to `CCc1ncnc2c1ncn2[C@@H]1O[C@H](CO)[C@@H](O)[C@H]1O`, the Activity was 69000 nmol/h.

`CCCc1ncnc2c1ncn2[C@@H]1O[C@H](CO)[C@@H](O)[C@H]1O` displayed an Activity of 72000 nmol/h.

In turn, `OC[C@H]1O[C@@H](n2cnc3c(C4CCC4)ncnc32)[C@H](O)[C@@H]1O` returned an Activity of 63000 nmol/h.

Turning to `Nc1nc(F)nc2c1ncn2[C@@H]1O[C@H](CO)[C@@H](O)[C@@H]1O`, the Activity came to 1300 nmol/h.

As to `Cc1ncnc2c1ncn2[C@@H]1O[C@H](CO)[C@@H](O)[C@@H]1O`, the Activity was determined as 14 nmol/h.

Turning to `OC[C@H]1O[C@@H](n2cnc3c(-c4cccs4)ncnc32)[C@H](O)[C@@H]1O`, the Activity was 9900 nmol/h.

`OC[C@H]1O[C@@H](n2cnc3c(C4CCCC4)ncnc32)[C@H](O)[C@@H]1O` showed an Activity of 42000 nmol/h.

As to `Cc1ncnc2c1ncn2[C@@H]1O[C@H](CO)[C@@H](O)[C@H]1O`, the Activity came to 84000 nmol/h.

With `Nc1ncnc2c1ncn2[C@@H]1O[C@H](CO)[C@@H](O)[C@H]1O`, the Activity is 398000 nmol/h.

Compound `OC[C@H]1O[C@@H](n2cnc3c(C4CC4)ncnc32)[C@H](O)[C@@H]1O` displayed an Activity of 51000 nmol/h.

In turn, `CC(C)Cc1ncnc2c1ncn2[C@@H]1O[C@H](CO)[C@@H](O)[C@H]1O` came in with an Activity of 79000 nmol/h.

`CCCCc1ncnc2c1ncn2[C@@H]1O[C@H](CO)[C@@H](O)[C@H]1O` came in with an Activity of 86000 nmol/h.

A further series has as its system NCI-H23. The series is described as follows: Cytotoxicity against human NCI-H23 cells assessed as cell viability after 72 hrs by sulforhodamine B assay. The series is classed as functional, cell-based. The conditions noted are these: NCI-H23, 72 h. In a few lines: as §1
With `OC[C@H]1O[C@@H](n2cnc3c(-c4ccccc4)ncnc32)[C@H](O)[C@@H]1O`, the IC50 turned out to be 1.2 µM.

Take `OC[C@H]1O[C@@H](n2cnc3c(-c4cccs4)ncnc32)[C@H](O)[C@@H]1O`: the IC50 was 0.6 µM.

With `OC[C@H]1O[C@@H](n2cnc3c(C4CC4)ncnc32)[C@H](O)[C@@H]1O`, the IC50 is 1 µM.

The next series relates to SNB-7. The series is described as follows: Cytotoxicity against human SNB7 cells assessed as cell viability after 72 hrs by sulforhodamine B assay. Format: functional, cell-based. Conditions: SNB-7, 72 h. In a few lines: as §1
With `OC[C@H]1O[C@@H](n2cnc3c(-c4ccccc4)ncnc32)[C@H](O)[C@@H]1O`, the 50% inhibitory concentration (IC50) was 31 µM.

In the case of `OC[C@H]1O[C@@H](n2cnc3c(-c4cccs4)ncnc32)[C@H](O)[C@@H]1O`, the IC50 amounted to 10 µM.

As to `OC[C@H]1O[C@@H](n2cnc3c(C4CC4)ncnc32)[C@H](O)[C@@H]1O`, the IC50 stood at 33 µM.

The test system of another series is Mus musculus. The series is described as follows: Toxicity in nude mouse xenografted with human NCI-H23 cells assessed as decrease in body weight at 75 mg/kg, ip qd for 9 consecutive days. Format: organism-based. On the set-up: dose 75 mg/kg, route intraperitoneal; scale not given: the % may be the effect or the level left. The conditions noted are these: in vivo. The gist of the method: as §2
On to `OC[C@H]1O[C@@H](n2cnc3c(-c4cccs4)ncnc32)[C@H](O)[C@@H]1O`, for which the Activity worked out at 14%.

Another series relates to CAKI-1. The experiment in a line: Cytotoxicity against human Caki1 cells assessed as cell viability after 72 hrs by sulforhodamine B assay. Format: functional, cell-based. Conditions: CAKI-1, 72 h. The gist of the method:
as §1
In the case of `OC[C@H]1O[C@@H](n2cnc3c(-c4ccccc4)ncnc32)[C@H](O)[C@@H]1O`, the IC50 stood at 31 µM.

Turning to `OC[C@H]1O[C@@H](n2cnc3c(-c4cccs4)ncnc32)[C@H](O)[C@@H]1O`, the IC50 stood at 30 µM.

For the compound `OC[C@H]1O[C@@H](n2cnc3c(C4CC4)ncnc32)[C@H](O)[C@@H]1O`, the IC50 is greater than 200 µM.

Another series concerns DLD-1. The series is described as follows: Cytotoxicity against human DLD1 cells assessed as cell viability after 72 hrs by sulforhodamine B assay. Format: functional, cell-based. The conditions noted are these: DLD-1, 72 h. In a few lines: as §1
As for `OC[C@H]1O[C@@H](n2cnc3c(-c4ccccc4)ncnc32)[C@H](O)[C@@H]1O`, the IC50 turned out to be 6 µM.

For `OC[C@H]1O[C@@H](n2cnc3c(-c4cccs4)ncnc32)[C@H](O)[C@@H]1O`, the concentration for half-maximal inhibition (IC50) came out at 0.9 µM.

In the case of `OC[C@H]1O[C@@H](n2cnc3c(C4CC4)ncnc32)[C@H](O)[C@@H]1O`, the half-maximal inhibitory concentration (IC50) was 170 µM.
